Screening results: PubChem BioAssay, several laboratories
An excerpt weighted towards active compounds, which were near 4% of everything screened.
ERa coact pot: ER-alpha (human) coactivator binding potentiation; P03372; TR-FRET ERalpha-LBD/SRC-Cy5 coactivator binding, 2 h; 100 = basal binding, no effect; coactivator binding (% of control), % at 25.6 µM; 1.3% of 86,000 active; AID 639; in the data active = activity above about 200%;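 note: binding measured in presence of low estradiol as agonist stimulus; 0% = peptide alone without receptor and 100% = receptor with peptide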
ERb SRC1 inh: ER-beta (human) coactivator binding inhibition. TR-FRET ER-beta LBD / SRC1-Cy5 peptide binding; receptor agonist-loaded with 1 µM estradiol. inhibition, % at 25.6 µM. 1.3% of 86,000 active. AID 633;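 active = compounds whose percent inhibition of the receptor-coactivator binding signal exceeds about 50% in the single-dose screen, limit read from the data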;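 note: 0% = receptor plus peptide wells without compound and 100% = peptide-only wells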
HIV Rev-RRE inh: inhibitors of HIV-1 Rev-RRE RNA interaction | Rev peptide-RRE RNA binding, FRET | inhibition, % at 8 µM | 0.79% of 97,000 active | AID 704;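 active = inhibition above the screen-wide mean plus 3 SD, cut at about 35% in these data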;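 note: 0% = median DMSO wells and 100% = median Neomycin B control wells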
Target sequence (P05866 whole entry, looked up): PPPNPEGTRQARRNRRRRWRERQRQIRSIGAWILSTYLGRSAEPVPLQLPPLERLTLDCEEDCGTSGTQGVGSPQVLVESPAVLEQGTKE
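Test system – labelled RRE RNA duplex and labelled Rev peptide · Reagent – labelled Rev peptide · Doses – one concentration, 8 µM nominal · Incubation – 5 + 15 min at 25 °C · Signal – FRET fluorescence readout · Read-out basis – % inhibition of FRET ratio versus controls · Control set – DMSO wells as 0% and neomycin B wells as 100% inhibition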
FAK inh: FAK (human) kinase inhibition | Q05397 | biochemical FAK kinase activity assay | inhibition, %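 (tested at 7 µM)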 | 0.84% of 97,000 active; in the data active = inhibition above about 19%;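 note: 0% = DMSO and 100% = reference compound high control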
ERa coact inh: ER-alpha (human) coactivator binding inhibition. P03372. TR-FRET ER-alpha LBD / SRC-1 peptide, estradiol-bound. inhibition, % at 25.6 µM. 1.7% of 86,000 active; in the data active = inhibition above about 50%;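 note: 0% = receptor plus peptide control and 100% = peptide only without receptor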
Smad3 FoxH1 inh: Smad3 (human) transcription factor binding inhibition; P84022; TR-FRET Smad3/Dy647-FoxH1 peptide binding, europium anti-His; inhibition, % at 25 µM; 0.29% of 88,000 active; AID 630;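 active = compounds that reduce the energy-transfer binding signal between the protein and its labelled peptide by more than half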;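 note: 0% = Smad3 plus labelled peptide maximal FRET and 100% = peptide-only background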
Target sequence (P84022 whole entry, looked up): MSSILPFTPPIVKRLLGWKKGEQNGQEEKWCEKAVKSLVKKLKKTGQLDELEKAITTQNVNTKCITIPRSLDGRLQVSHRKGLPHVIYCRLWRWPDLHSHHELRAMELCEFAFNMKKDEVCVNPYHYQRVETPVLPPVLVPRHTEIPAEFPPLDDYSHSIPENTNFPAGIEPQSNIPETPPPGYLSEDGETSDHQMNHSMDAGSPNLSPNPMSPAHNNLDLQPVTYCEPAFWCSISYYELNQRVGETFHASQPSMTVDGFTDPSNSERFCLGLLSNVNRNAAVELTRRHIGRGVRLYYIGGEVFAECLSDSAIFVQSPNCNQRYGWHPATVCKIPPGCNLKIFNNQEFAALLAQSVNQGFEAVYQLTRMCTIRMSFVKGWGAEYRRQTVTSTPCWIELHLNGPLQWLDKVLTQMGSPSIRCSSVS
Active calls of the source: *; ! = repeats disagree; [ ] = another dose, or the depositor's remark.

Results for Cc1ccsc1/C=C1/SC(=O)N(CC(=O)N2CCOCC2)C1=O ?
HIV Rev-RRE inh: 7; FAK inh: 3

What do the screens show for `COCCN1CCn2c(nc3cc(NC(=O)c4cccs4)ccc32)C1`?
ERa coact pot: 17; ERb SRC1 inh: 43; HIV Rev-RRE inh: 17; FAK inh: 3; ERa coact inh: 74*[fluorescence artefact?]; Smad3 FoxH1 inh: -13

What do the screens show for `CCOC(=O)c1c(O)[nH]c(=O)c(CC)c1C`?
Smad3 FoxH1 inh: 10

Results for CCOc1ccc(OCC)c(NC(=O)c2[nH]c(C)c(C(C)=O)c2C)c1 ?
ERa coact pot: 249*[fluorescence artefact?]; ERb SRC1 inh: 38; HIV Rev-RRE inh: 1; FAK inh: -13; ERa coact inh: 54*[fluorescence artefact?]; Smad3 FoxH1 inh: -6

How did Cc1ccccc1-n1c(SCc2c(C)noc2C)nnc1-c1cccnc1 do in these assays?
ERa coact pot: 74; ERb SRC1 inh: 23; HIV Rev-RRE inh: 55*; FAK inh: 1; ERa coact inh: 47; Smad3 FoxH1 inh: 13

How did COc1ccc(-n2nc(C(=O)NCC(=O)NCC3CCCO3)c3ccccc3c2=O)cc1Cl (stereo not given) do in these assays?
HIV Rev-RRE inh: 0; FAK inh: -1

Results for Cc1nn2c(N3CCN(C(=O)c4ccco4)CC3)cc(C(C)(C)C)nc2c1-c1ccc(Cl)cc1 ?
HIV Rev-RRE inh: 10; FAK inh: -1

What do the screens show for `Cc1ccc(S(=O)(=O)NCCSc2nnnn2C)cc1`?
ERa coact pot: 112; ERb SRC1 inh: 75*[fluorescence artefact?]; HIV Rev-RRE inh: -2; FAK inh: -6; ERa coact inh: -1; Smad3 FoxH1 inh: 3

Results for COc1ccc(CCNC(=O)CSc2ncnc3c2oc2ccccc23)cc1OC ?
ERa coact pot: 123; ERb SRC1 inh: 0; HIV Rev-RRE inh: 7; FAK inh: 1; ERa coact inh: -3; Smad3 FoxH1 inh: 3

How did Cc1ccc(S(=O)(=O)c2c(N)n(Cc3ccco3)c3nc4ccccc4nc23)cc1C do in these assays?
ERa coact pot: 220*; ERb SRC1 inh: 3; HIV Rev-RRE inh: 26; FAK inh: -1; ERa coact inh: 1; Smad3 FoxH1 inh: 1

How did CCn1c(=NC(=O)c2ccc(S(=O)(=O)N3CCOCC3)cc2)sc2cccc(OC)c21 do in these assays?
ERa coact pot: 261*[fluorescence artefact?]; ERb SRC1 inh: 40; HIV Rev-RRE inh: 10; FAK inh: 4; ERa coact inh: 30; Smad3 FoxH1 inh: 1

What do the screens show for `CCSc1nnc(-c2sc3nnc(-c4ccccc4)c(-c4ccccc4)c3c2N)o1`?
HIV Rev-RRE inh: 117*[fluorescence artefact?]; FAK inh: -3

How did O=C(O)c1cccc(N=Nc2c(S(=O)(=O)O)ccc3c2C(=O)c2ccccc2C3=O)c1O do in these assays?
Smad3 FoxH1 inh: -6

How did COc1ccc(-c2cc(C(=O)NCc3ccc(Cl)cc3)no2)cc1OC do in these assays?
HIV Rev-RRE inh: 0; FAK inh: 5

Results for NS(=O)(=O)c1ccc(NCc2cnc3ccccc3c2)cc1 ?
Smad3 FoxH1 inh: 102*

Results for COC(=O)c1ccccc1S(=O)(=O)N1Cc2cc([N+](=O)[O-])ccc2Oc2ccccc21 ?
ERa coact pot: 109; ERb SRC1 inh: 4; HIV Rev-RRE inh: 14; FAK inh: 2; ERa coact inh: -5; Smad3 FoxH1 inh: 12

Results for CCC(=O)Nc1ccc(-c2nn3c(C)nnc3s2)cc1C ?
ERa coact pot: 101; ERb SRC1 inh: 6; HIV Rev-RRE inh: 4; FAK inh: 0; ERa coact inh: 1; Smad3 FoxH1 inh: 6

What do the screens show for `O=c1c2cc(Br)cc(Br)c2oc2nc3n(c(=O)c12)CCCS3`?
ERa coact pot: 93; ERb SRC1 inh: 6; HIV Rev-RRE inh: -1; FAK inh: 2; ERa coact inh: 17; Smad3 FoxH1 inh: 11

What do the screens show for `Cc1ccc(C)c(Cn2c(=O)n(-c3ccc(CC(=O)NCc4ccco4)cc3)c(=O)c3sccc32)c1`?
ERa coact pot: 127; ERb SRC1 inh: 55*; HIV Rev-RRE inh: 3; FAK inh: 6; ERa coact inh: 80*[fluorescence artefact?]; Smad3 FoxH1 inh: -71

Results for COc1ccccc1Cn1c(=O)c2ccccc2n2c(Sc3ncnc4sccc34)nnc12 ?
ERa coact pot: 259*[fluorescence artefact?]; ERb SRC1 inh: 24; HIV Rev-RRE inh: 9; FAK inh: -7; ERa coact inh: 0; Smad3 FoxH1 inh: 4

What do the screens show for `Cc1ccc(NC(=O)/C(=C\c2ccc([N+](=O)[O-])cc2)NC(=O)c2ccccc2)cc1`?
HIV Rev-RRE inh: 10; FAK inh: -1

Results for CCOC(=O)c1c(NC(=O)CSc2nnc(-c3cccnc3)o2)sc(C(C)=O)c1C ?
ERa coact pot: 204*[fluorescence artefact?]; ERb SRC1 inh: 16; HIV Rev-RRE inh: 12; FAK inh: -1; ERa coact inh: 20; Smad3 FoxH1 inh: -9

How did c1cncc(-c2nc(Oc3ccc(-c4nnco4)cc3)c3c4c(sc3n2)CCCC4)c1 do in these assays?
ERa coact pot: 258*[fluorescence artefact?]; ERb SRC1 inh: 5; ERa coact inh: 18; Smad3 FoxH1 inh: -5

Results for Cc1cccc(OCC(=O)Nc2ccc3c(c2)OCCO3)c1 ?
ERa coact pot: 92; ERb SRC1 inh: -10; HIV Rev-RRE inh: 1; FAK inh: -1; ERa coact inh: -27; Smad3 FoxH1 inh: -15

What do the screens show for `N#C[C@H]1CN[C@H](N)N[C@@H]1N`?
Smad3 FoxH1 inh: -15

How did O=C(O)CCCN1C(=O)/C(=C/c2ccc(-c3nc4ccccc4s3)o2)SC1=S do in these assays?
HIV Rev-RRE inh: 71*; FAK inh: 7

What do the screens show for `COc1ccc(OC)c(NC(=O)CCN2CCCCCC2)c1`?
ERa coact pot: 46; ERb SRC1 inh: 48; HIV Rev-RRE inh: -4; FAK inh: 3; ERa coact inh: 51*[fluorescence artefact?]; Smad3 FoxH1 inh: -6

Results for Cc1nc2c(Cl)cc(Cl)cc2[nH]1 ?
ERa coact pot: 95; ERb SRC1 inh: 2; HIV Rev-RRE inh: 7; FAK inh: -1; ERa coact inh: -4; Smad3 FoxH1 inh: -5

How did O=c1cc(CF)[nH]c(=S)[nH]1 do in these assays?
Smad3 FoxH1 inh: 3

How did CSc1nc(C)cc(Nc2ccc(O)c(CN3CCCCC3)c2)n1 do in these assays?
Smad3 FoxH1 inh: -8

Results for C=CCn1c(=O)/c(=C/c2ccc(O)cc2)s/c1=C(/C#N)c1nnc2n1CCCCC2 ?
ERa coact pot: 98; ERb SRC1 inh: 1; HIV Rev-RRE inh: 73*; FAK inh: 0; ERa coact inh: -9; Smad3 FoxH1 inh: -2

How did CC(c1ccccc1)N1CCn2c(nc3cc(NC(=O)c4cccs4)ccc32)C1 (stereo not given) do in these assays?
ERa coact pot: 81; ERb SRC1 inh: 3; HIV Rev-RRE inh: 12; FAK inh: 3; ERa coact inh: 0; Smad3 FoxH1 inh: -2

What do the screens show for `COc1cccc(OC)c1C(=O)N1CCN(c2ccccn2)CC1`?
ERa coact pot: 117; ERb SRC1 inh: 52*[fluorescence artefact?]; HIV Rev-RRE inh: -1; FAK inh: 0; ERa coact inh: -30; Smad3 FoxH1 inh: 8
